# Most compounds without a hit are left out; they make up all but 2.2% or so of the library.
# APP transl inh: APP translation inhibition | SH-SY5Y APP 5'UTR-luciferase reporter, luminescence | inhibition, % at 2 µM | hit rate 0.82% among 190,000;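 active = inhibition above a set limit, derived from the sample mean plus 3 SD, cut at about 45% in these data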
# MT stabilizer: microtubule stabilization, imaging screen; HeLa tubulin immunostaining HCS, 24 h; share of cells brighter than vehicle mean+2SD; % tubulin-high responders, % at 10 µM; hit rate 0.83% among 200,000; AID 2205;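 active = plate Z-score above 3 for both tubulin-high and condensed-nucleus cell shares, with cell loss under 80%, at 10 µM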;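 also: anti alpha tubulin signal scored within the nucleus-defined area of each cell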
# IEC-6 tox: IEC-6 cytotoxicity, counter-screen for KLF5 inhibitors; luminescence viability; inhibition, % at 5 µM; AID 1825; hit rate 0.78% among 290,000; in the data active = inhibition above about 22%;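 also: 0% = plate median of test compound wells and 100% = cytotoxic reference compound wells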
# Ba/F3 V617F tox: lowers viability of Ba/F3 cells expressing EpoR and JAK2V617F | AID 1446 | hit rate 1.1% among 220,000 | inhibition, % at 5.6 µM | ATP luminescence;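 active = inhibition above the campaign mean plus 3 SD over all tested compounds, cut at about 24% in these data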;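 also: cytokine-independent growth of Ba/F3 cells driven by EpoR plus mutant JAK2; 0% = DMSO-treated cells and 100% = JAK inhibitor I control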
# BaF3 parental: counter-screen for JAK2V617F inhibitors: parental Ba/F3 viability inhibitors; CellTiter-Glo ATP luminescence; inhibition, % at 5.6 µM; AID 1486; hit rate 1.1% among 220,000;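 active = inhibition above a per-campaign cutoff, the mean inhibition of all tested compounds plus 3 SD, cut at about 27% in these data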;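 also: 0% = DMSO wells and 100% = JAK Inhibitor I control wells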
# bCat nuc transl: beta-catenin nuclear translocation modulation | HeLa beta-catenin nuclear translocation, immunofluorescence imaging | nuclear translocation activity, % at 5 µM | hit rate 0.3% among 190,000;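 active = nuclear translocation activity above 50% at 5 µM, with a well cell count of 50 or more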;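 also: per-cell ratio of nuclear to cytoplasmic median beta-catenin stain intensity; plate controls were DMSO negative control for no effect and GSK-3 inhibitor IX positive control for full effect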
#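 System: Human HeLa cells, endogenous beta-catenin | Compound dosing: 5 µM primary, 0.02–20 µM confirmation | Timing: 24 h compound exposure at 37°C, 5% CO2 | Measured by: Fluorescence imaging of beta-catenin antibody stain plus DAPI | Read-out basis: % activation of per-cell nuclear versus cytoplasmic median beta-catenin signal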
# Active calls of the source: *; · = no result given.
SMILES,APP transl inh,MT stabilizer,IEC-6 tox,Ba/F3 V617F tox,BaF3 parental,bCat nuc transl
CCOc1ccc(/C(C)=N/NC(=O)C(OC)c2ccccc2)cc1 (centres undefined),-17,10*,4,-2,0,6
COc1ccc(C2CC(C(F)(F)F)n3nc(C(=O)NCc4c(C)nn(C)c4C)c(Cl)c3N2)cc1 (centres undefined),-11,3,5,36*,44*,-3
Cc1nn(-c2ccc(NC(=O)c3ccncc3)cc2)c(C)c1Cl,·,·,2,·,·,·
CC1=Nc2cc(C(=O)NCCCOC(C)C)ccc2Sc2ccccc21,1,24*,8,1,4,15
CCOC(=O)C1=C(CNCc2ccc(C)cc2)NC(=O)NC1c1ccc(OC)cc1 (centres undefined),1,9,16,52*,28*,-2
Cn1c(COc2ccccc2O)[n+](C)c2ccccc21,·,·,6,·,·,·
Cc1ccc(S(=O)(=O)ON=C2CCN(S(=O)(=O)c3ccccc3)CC2)cc1,1,2,4,0,1,·
O=C(O)C1C2CCC(C2)C1C(=O)NCCc1ccccc1 (centres undefined),·,·,-2,·,·,·
CCCn1c(-c2ccccc2)cc(SC)c(C#N)c1=O,-4,4,-7,-3,3,3
Cc1ccc(NC(=O)c2cc(Cl)nc3ccccc23)cc1,-7,1,4,-4,7,0
CCCCn1c(Cn2nc(C(=O)O)c3ccccc3c2=O)nc2cc(S(N)(=O)=O)ccc21,·,·,-5,·,·,·
COCCN(CC(=O)NC1CCCCC1)C(=O)/C=C/C(=O)c1ccc(OC)cc1O,93*,2,-8,-3,3,0
CCSc1nnc(NC(=O)c2ccccn2)s1,-56,3,47*,-3,8,·
O=C(NCc1cccs1)C1CCN(c2ccc(S(=O)(=O)N3CCOCC3)cc2Cl)CC1,93*,27*,76*,73*,78*,106*
CCOC(=O)N1CCN(C(=O)c2cn(CC)c3cc(N4CCN(C)CC4)c(F)cc3c2=O)CC1,-5,5,-1,-2,79*,-1
CCC(C)(C)c1ccc(Oc2cccc(C(=O)O)c2)cc1,·,·,0,-1,-4,-2
O=C(N/C(=C/c1ccc(Cl)cc1)c1nc2ccccc2[nH]1)c1ccco1,9,3,-1,-3,4,1
O=C(NCc1cccc(C(F)(F)F)c1)C1CC(c2c(Cl)cccc2Cl)=NO1 (centres undefined),-1,37*,14,7,14,44
CC1CC1C(=O)Nc1nc(-c2cccs2)c(-c2cccs2)s1 (centres undefined),15,3,0,-3,3,-1
O=C(N/N=C/c1ccco1)c1cc(-c2cccc(Br)c2)nc2ccccc12,2,2,-10,-1,6,·
O=C(Nc1ccc(NC(=O)c2ccccc2Cl)nc1)c1ccncc1,-4,3,1,-1,90*,0
Cc1ccc(CN2C(=O)/C(=C\c3ccc(C(=O)NCc4cccnc4)cc3)Oc3ccccc32)cc1,72*,2,0,-4,-2,1
Cc1cc(C)nc(SC2=CS(=O)(=O)c3ccccc32)n1,8,3,-2,1,0,-1
CCOC(=O)C1=C(N)Oc2cc(O)ccc2C1c1cccc([N+](=O)[O-])c1 (centres undefined),1,15*,-8,1,5,4
CCCCc1cc(=O)oc2cc(C)cc(OCC(=O)NCc3ccncc3)c12,·,·,3,·,·,·
SMILES,APP transl inh,MT stabilizer,IEC-6 tox,Ba/F3 V617F tox,BaF3 parental,bCat nuc transl
Cn1c(=O)[nH]c(=O)c2c1nc(CN1CCN(c3cccc(Cl)c3)CC1)n2Cc1ccccc1Cl,12,14*,2,-6,-1,-1
Cc1cccc(OCc2n(CC(=O)OC3CC(C)CCC3C(C)C)c3ccccc3[n+]2C)c1 (centres undefined),-32,67,0,101*,88*,8
O=C(Cc1cc2ccccc2o1)NCc1ccc(F)cc1,·,·,15,·,·,·
COc1cccc(/C=N/Nc2ncnc(Cl)c2N)c1O,78*,3,-1,8,11,-1
O=C(C1Cc2ccccc2CN1C(=O)c1ccccc1)N1CCN(c2ccccc2)CC1 (centres undefined),·,·,1,58*,47*,1
COc1ccc(Nc2nc(NN)nc(Nc3ccc(OC)cc3)n2)cc1,·,·,-1,·,·,·
Cc1[nH]n(C2=NCCS2)c(=O)c1N=Nc1cccc(C(F)(F)F)c1,53*,2,-8,0,7,3
CCOC(=O)c1ccc(Nc2sc(C(=O)c3cccc([N+](=O)[O-])c3)c(N)c2C#N)cc1,·,·,1,0,-1,47
CSc1ccccc1OCc1cc(C(=O)NC2CCOC(C)(C)C2)no1 (centres undefined),·,·,2,·,·,·
CC(C)Cn1c(N)c(C(=O)COC(=O)CC23CC4CC(CC(C4)C2)C3)c(=O)n(C)c1=O,10,2,11,36*,42*,·
Cc1nc(N2CCCCC2)c(C#N)c(C)c1[N+](=O)[O-],-19,3,-1,0,6,-4
COc1ccc(-n2c(-c3ccc(Br)cc3)c[n+]3c2CCCCC3)cc1,0,1,18,76*,64*,-1
CCOc1ccc(C2=Nc3ccc(Br)cc3C(c3ccc(N4CCOCC4)cc3)=NN2)cc1,-30,11,4,-1,-1,1
CC(=O)Nc1ccc(NS(=O)(=O)c2c(Cl)cccc2Cl)cc1,·,·,-10,0,-6,0
C=CCNC(=S)/N=c1/ccccn1CC,·,·,-6,15,29*,0
CCc1ccccc1NC(=S)/N=C(\N)Nc1nc(C)c2cc(C)ccc2n1,-11,23*,-1,54*,55*,10
CCOC(=O)C1=C(C)NC2=C(C(=O)CC(c3cccs3)C2)C1c1cccs1 (centres undefined),-6,18*,11,9,11,-3
Cc1ccc(C)c2nc(Cl)c(C3NC(=O)c4ccccc4N3)cc12 (centres undefined),10,16*,9,2,13,14
CC(C)c1ccc(NC(=S)N(C)CCc2ccccn2)cc1,-20,6,7,3,-2,2
COc1ccc(-n2c(-c3ccc(Br)cc3)c[n+]3c2SC(C)C3)cc1 (centres undefined),-37,2,5,76*,67*,-4
Cn1cccc/c1=N\c1cccc[n+]1C,·,·,1,73*,63*,3
O=C1N/C(=C/c2ccc(N3CCOCC3)o2)C(=O)N1c1ccccc1,54*,2,-6,2,-1,0
COc1cc(C(=O)NNC(=S)NC(=O)c2ccc3c(c2)OCO3)cc(OC)c1OC,·,·,6,0,-2,0
Cc1cc(NC(=O)CSc2nc(C(C)(C)C)nc3ccccc23)no1,49*,14*,-2,0,4,11
O=C(Nc1cccc(Cl)c1)NC1CC2CCC1C2 (centres undefined),·,·,2,·,·,·
Cc1ccc(NC(=O)NNC(=O)Cn2nc(-c3ccccc3)c(-c3ccccc3)c(C#N)c2=O)cc1,7,27*,-2,1,-1,0

# Source: PubChem BioAssay (several laboratories)
